Experimental findings from ChEMBL document CHEMBL1121989, “Amino acid amide derivatives of 2-[3-(aminomethyl)-4H-1,2,4-triazol-4-yl]benzophenones, a novel class of annelated peptidoaminobenzophenones” (1982) are described below.

Structures are written as SMILES.

For the first experiment, the species on record is Mus musculus. Put plainly: Sedative activity was determined by measuring the loss of the righting reflux induced by thiopental sodium in mice. It counts as functional. In a few lines:
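Male albino DS mice (20-24 g), ten per group, pretreated orally (arabic gum suspension), then given thiopental sodium 35 mg/kg iv. ED50 = dose producing 50% increase in duration of anesthesia, by regression analysis.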
A word on the ED50: it is the dose that gives a 50% effect, or the effect in half of the subjects. Read a low ED50 as greater potency. In turn, `Cc1nnc(CNC(=O)CN)n1-c1ccc(Cl)cc1C(=O)c1ccccc1` showed an ED50 of 0.72 mg/kg.
`Cc1nnc(CNC(=O)CN)n1-c1ccc(Cl)cc1C(=O)c1ccccc1F` registered a 50% effective dose (ED50) of 0.25 mg/kg.
`NCC(=O)NCc1nncn1-c1ccc(Cl)cc1C(=O)c1ccccc1` yielded an ED50 of 1.97 mg/kg.
Same read-out and setting: in the case of `Cc1nnc(CNC(=O)CN)n1-c1ccc(Cl)cc1C(=O)c1ccccc1Cl` it was 0.27 mg/kg; in that of `Cc1nnc(CNC(=O)C(N)Cc2ccccc2)n1-c1ccc(Cl)cc1C(=O)c1ccccc1Cl` (stereo not drawn), 1.52 mg/kg; in that of `NCC(=O)NCc1nnc(C2CC2)n1-c1ccc(Cl)cc1C(=O)c1ccccc1Cl`, 4.94 mg/kg.
In the case of `CN(C(=O)CNC(=O)CN)c1ccc(Cl)cc1C(=O)c1ccccc1`, the ED50 was found to be 5.2 mg/kg.
`Cc1nnc2n1-c1ccc(Cl)cc1C(c1ccccc1)=NC2` [ALPRAZOLAM] gave an ED50 of 0.36 mg/kg.
Take `Clc1ccc2c(c1)C(c1ccccc1)=NCc1nncn1-2` [ESTAZOLAM]: the 50% effective dose (ED50) worked out at 2.32 mg/kg.
On the same count and under the same terms, in the case of `CN(C(=O)CNC(=O)CN)c1ccc(Cl)cc1C(=O)c1ccccc1Cl` [LORZAFONE ANHYDROUS] it was 0.8 mg/kg; in that of `Cc1nnc2n1-c1ccc(Cl)cc1C(c1ccccc1Cl)=NC2` [TRIAZOLAM], 0.18 mg/kg.

Another experiment is filed under the species Mus musculus. Put plainly: Sedative activity was determined by measuring the loss of the righting reflux induced by chlorprothixene in mice. It counts as functional. The method in brief:
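Male albino DS mice (20-24 g), ten per group, given oral test drug (arabic gum suspension) combined with chlorprothixene 2 mg/kg ip; samples estimated 60 min after dosing.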
Compound `Cc1nnc(CNC(=O)CN)n1-c1ccc(Cl)cc1C(=O)c1ccccc1` registered an ED50 of 0.94 mg/kg.
`Cc1nnc(CNC(=O)CN)n1-c1ccc(Cl)cc1C(=O)c1ccccc1F` yielded an ED50 of 0.16 mg/kg.
As for `NCC(=O)NCc1nncn1-c1ccc(Cl)cc1C(=O)c1ccccc1`, the median effective dose (ED50) was 1.66 mg/kg.
On to `Cc1nnc(CNC(=O)CN)n1-c1ccc(Cl)cc1C(=O)c1ccccc1Cl`, for which the ED50 was found to be 0.62 mg/kg.
Compound `Cc1nnc(CNC(=O)C(N)Cc2ccccc2)n1-c1ccc(Cl)cc1C(=O)c1ccccc1Cl` (stereo not drawn) returned an ED50 of 0.23 mg/kg.
`NCC(=O)NCc1nnc(C2CC2)n1-c1ccc(Cl)cc1C(=O)c1ccccc1Cl` gave an ED50 of 0.49 mg/kg.
Regarding `Cc1nnc2n1-c1ccc(Cl)cc1C(c1ccccc1)=NC2` [ALPRAZOLAM], the ED50 was 0.25 mg/kg.
In turn, `Clc1ccc2c(c1)C(c1ccccc1)=NCc1nncn1-2` [ESTAZOLAM] came in with a 50% effective dose (ED50) of 6.22 mg/kg.
`CN(C(=O)CNC(=O)CN)c1ccc(Cl)cc1C(=O)c1ccccc1Cl` [LORZAFONE ANHYDROUS] registered a median effective dose (ED50) of 2.59 mg/kg.

The species entered for the next experiment is Mus musculus. Put plainly: Sedative activity was determined by measuring the inhibition of spontaneous motor activity. It counts as functional.
Compound `Cc1nnc(CNC(=O)CN)n1-c1ccc(Cl)cc1C(=O)c1ccccc1` returned a median effective dose (ED50) of 4.25 mg/kg.
The compound `Cc1nnc(CNC(=O)CN)n1-c1ccc(Cl)cc1C(=O)c1ccccc1F` yielded a median effective dose (ED50) of 1.52 mg/kg.
`NCC(=O)NCc1nncn1-c1ccc(Cl)cc1C(=O)c1ccccc1` had a median effective dose (ED50) of 31.7 mg/kg.
The same measure, in the same setting: for `Cc1nnc(CNC(=O)CN)n1-c1ccc(Cl)cc1C(=O)c1ccccc1Cl` the value was 0.31 mg/kg.
Compound `Cc1nnc(CNC(=O)C(N)Cc2ccccc2)n1-c1ccc(Cl)cc1C(=O)c1ccccc1Cl` (stereo not drawn) gave a 50% effective dose (ED50) of 0.38 mg/kg.
The compound `NCC(=O)NCc1nnc(C2CC2)n1-c1ccc(Cl)cc1C(=O)c1ccccc1Cl` showed a 50% effective dose (ED50) of 1.5 mg/kg.
Take `CN(C(=O)CNC(=O)CN)c1ccc(Cl)cc1C(=O)c1ccccc1`: the ED50 worked out at 15.2 mg/kg.
The compound `Cc1nnc2n1-c1ccc(Cl)cc1C(c1ccccc1)=NC2` [ALPRAZOLAM] came in with an ED50 of 0.94 mg/kg.
The compound `Clc1ccc2c(c1)C(c1ccccc1)=NCc1nncn1-2` [ESTAZOLAM] displayed a median effective dose (ED50) of 3.09 mg/kg.
`CN(C(=O)CNC(=O)CN)c1ccc(Cl)cc1C(=O)c1ccccc1Cl` [LORZAFONE ANHYDROUS] had a 50% effective dose (ED50) of 1.4 mg/kg.
Take `Cc1nnc2n1-c1ccc(Cl)cc1C(c1ccccc1Cl)=NC2` [TRIAZOLAM]: the median effective dose (ED50) was determined as 0.054 mg/kg.

For another experiment, the species on record is Mus musculus. Put plainly: Antianxiety activity was determined by measuring the antagonism of foot shock induced fighting (taming) in mice. The class given is functional. In a few lines: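 Male albino DS mice (20-24 g), oral dosing as arabic gum suspension. Paired mice under glass enclosure given foot shocks (5 Hz, 2 ms, DC 50 V); pairs with 15–20 fighting episodes in 3 min selected, five pairs per dose. Responses counted before and 60 min after dosing; ED50 = dose giving 50% inhibition, by regression analysis.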
For the compound `Cc1nnc(CNC(=O)CN)n1-c1ccc(Cl)cc1C(=O)c1ccccc1`, the ED50 is 3.02 mg/kg.
Turning to `Cc1nnc(CNC(=O)CN)n1-c1ccc(Cl)cc1C(=O)c1ccccc1F`, the 50% effect level (ED50) was put at a dose of 0.28 mg/kg.
`NCC(=O)NCc1nncn1-c1ccc(Cl)cc1C(=O)c1ccccc1` registered a 50% effective dose (ED50) of 5.71 mg/kg.
`Cc1nnc(CNC(=O)CN)n1-c1ccc(Cl)cc1C(=O)c1ccccc1Cl` gave an ED50 of 0.58 mg/kg.
Compound `Cc1nnc(CNC(=O)C(N)Cc2ccccc2)n1-c1ccc(Cl)cc1C(=O)c1ccccc1Cl` (stereo not drawn) had an ED50 of 0.55 mg/kg.
`NCC(=O)NCc1nnc(C2CC2)n1-c1ccc(Cl)cc1C(=O)c1ccccc1Cl`: the ED50 is 2.34 mg/kg.
In turn, `CN(C(=O)CNC(=O)CN)c1ccc(Cl)cc1C(=O)c1ccccc1` displayed an ED50 of 10.9 mg/kg.
`Cc1nnc2n1-c1ccc(Cl)cc1C(c1ccccc1)=NC2` [ALPRAZOLAM] showed an ED50 of 1.09 mg/kg.
As to `Clc1ccc2c(c1)C(c1ccccc1)=NCc1nncn1-2` [ESTAZOLAM], the ED50 was determined as 2.62 mg/kg.
For `CN(C(=O)CNC(=O)CN)c1ccc(Cl)cc1C(=O)c1ccccc1Cl` [LORZAFONE ANHYDROUS], the ED50 turned out to be 3.2 mg/kg.
Same read-out and setting: in the case of `Cc1nnc2n1-c1ccc(Cl)cc1C(c1ccccc1Cl)=NC2` [TRIAZOLAM] it was 0.4 mg/kg.

The species entered for another experiment is Mus musculus. Kind of experiment: Anticonvulsant activity was determined as the degree of protection against convulsions induced by pentylenetetrazole in mice. It counts as functional. The method in brief:
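Male albino DS mice (20-24 g), ten per group, dosed orally as arabic gum suspension. Challenged 60 min later with pentylenetetrazole 125 mg/kg sc; protection from convulsion and death scored over 2 h observation. ED50 (dose protecting 50%) estimated by probit method; 95% confidence limits given.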
`Cc1nnc(CNC(=O)CN)n1-c1ccc(Cl)cc1C(=O)c1ccccc1` came in with a 50% effective dose (ED50) of 0.38 mg/kg.
`Cc1nnc(CNC(=O)CN)n1-c1ccc(Cl)cc1C(=O)c1ccccc1F` came in with a 50% effective dose (ED50) of 0.09 mg/kg.
For `NCC(=O)NCc1nncn1-c1ccc(Cl)cc1C(=O)c1ccccc1`, it took a dose of 1.37 mg/kg to reach the 50% effect level (ED50).
In turn, `Cc1nnc(CNC(=O)CN)n1-c1ccc(Cl)cc1C(=O)c1ccccc1Cl` displayed an ED50 of 0.26 mg/kg.
Compound `Cc1nnc(CNC(=O)C(N)Cc2ccccc2)n1-c1ccc(Cl)cc1C(=O)c1ccccc1Cl` (stereo not drawn) returned a median effective dose (ED50) of 0.31 mg/kg.
Compound `NCC(=O)NCc1nnc(C2CC2)n1-c1ccc(Cl)cc1C(=O)c1ccccc1Cl` registered a 50% effective dose (ED50) of 0.88 mg/kg.
`CN(C(=O)CNC(=O)CN)c1ccc(Cl)cc1C(=O)c1ccccc1`: it took a dose of 2.16 mg/kg to reach the 50% effect level (ED50).
`Cc1nnc2n1-c1ccc(Cl)cc1C(c1ccccc1)=NC2` [ALPRAZOLAM] had an ED50 of 0.22 mg/kg.
On the same count and under the same terms, in the case of `Clc1ccc2c(c1)C(c1ccccc1)=NCc1nncn1-2` [ESTAZOLAM] it was 0.52 mg/kg.
On to `CN(C(=O)CNC(=O)CN)c1ccc(Cl)cc1C(=O)c1ccccc1Cl` [LORZAFONE ANHYDROUS], for which the ED50 worked out at 0.56 mg/kg.
Compound `Cc1nnc2n1-c1ccc(Cl)cc1C(c1ccccc1Cl)=NC2` [TRIAZOLAM] had a median effective dose (ED50) of 0.039 mg/kg.

The species entered for a further experiment is Mus musculus. Kind of experiment: Muscle relaxation was determined by using rotatory drum (rotarod) in mice, activity is expressed as ED50 values. It counts as functional. The method in brief: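 Male albino DS mice (20-24 g), groups of five, oral dosing in aqueous arabic gum. At 60 min placed on a 3 cm wooden rod turning at 5 rpm; animals falling off within 2 min counted. ED50 estimated by up and down method.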
(In general: Falling from the rotarod earlier than controls is read as motor impairment.)
In the case of `Cc1nnc(CNC(=O)CN)n1-c1ccc(Cl)cc1C(=O)c1ccccc1`, the ED50 came out at 3.94 mg/kg.
With `Cc1nnc(CNC(=O)CN)n1-c1ccc(Cl)cc1C(=O)c1ccccc1F`, the ED50 is 1.84 mg/kg.
Compound `NCC(=O)NCc1nncn1-c1ccc(Cl)cc1C(=O)c1ccccc1` came in with an ED50 of 11.8 mg/kg.
Same read-out and setting: for `Cc1nnc(CNC(=O)CN)n1-c1ccc(Cl)cc1C(=O)c1ccccc1Cl` the value was 2.09 mg/kg; for `Cc1nnc(CNC(=O)C(N)Cc2ccccc2)n1-c1ccc(Cl)cc1C(=O)c1ccccc1Cl` (stereo not drawn), 1.83 mg/kg.
`NCC(=O)NCc1nnc(C2CC2)n1-c1ccc(Cl)cc1C(=O)c1ccccc1Cl` displayed an ED50 of 18.7 mg/kg.
Consider `CN(C(=O)CNC(=O)CN)c1ccc(Cl)cc1C(=O)c1ccccc1`, for which it took a dose of 29.3 mg/kg to reach the 50% effect level (ED50).
The same measure, in the same setting: for `Cc1nnc2n1-c1ccc(Cl)cc1C(c1ccccc1)=NC2` [ALPRAZOLAM] the value was 2.22 mg/kg; for `Clc1ccc2c(c1)C(c1ccccc1)=NCc1nncn1-2` [ESTAZOLAM], 5.44 mg/kg.
Compound `Cc1nnc2n1-c1ccc(Cl)cc1C(c1ccccc1Cl)=NC2` [TRIAZOLAM] registered a median effective dose (ED50) of 0.83 mg/kg.
